Bioassay records deposited in PubChem BioAssay by The Scripps Research Institute Molecular Screening Center.
HTR2A ag – mouse Htr2a agonists via beta-arrestin recruitment, primary screen, cell-based, luminescence. 5-hydroxytryptamine receptor 2A (Mus musculus), P35363. CHO-K1 mHTR2A beta-arrestin complementation; percent of 30 µM serotonin response. activation, % at 7.6 µM. actives 0.66% (n = 360,000);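 active means activation above a run cutoff, the mean activation of all tested compounds plus 3 SD, cut at about 14% in these data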;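 further: 0% = plate median of compound wells and 100% = 30 µM serotonin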
FXN GAA850 act – FXN promoter activators, primary screen, cell-based, luciferase luminescence, HEK293 lucGAA850; HEK293 lucGAA850 FXN promoter luciferase reporter, 24 h; percent of 10 µM SAHA response; activation, % at 6 µM; actives 0.56% (n = 360,000);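 active means activation above the average of all compounds screened plus 3 SD, cutoff fixed separately per campaign, cut at about 7.5% in these data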;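 further: 0% = DMSO wells and 100% = 10 µM SAHA wells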
AHR activator – AHR activators, primary screen, cell-based, luminescence, luciferase reporter, human. Aryl hydrocarbon receptor (Homo sapiens), P35869. AHR-responsive luciferase reporter cells. activation, % at 5 µM. actives 2.5% (n = 320,000); in the data active means activation above about 47%;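 further: 0% = vehicle wells and 100% = reference agonist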
MC4R antagonist – MC4R antagonists of cAMP signaling, primary screen, cell-based, TR-FRET, antagonist arm of biased-ligand search. MC4R-expressing cells, MTII-stimulated cAMP, LANCE TR-FRET. actives 0.48% (n = 360,000). AID 540295, 2011. inhibition, % at 6.5 µM;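 active means inhibition above its plate's cutoff, the mean of tested wells on that plate plus 3 SD, cut at about 29% in these data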;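 further: 0% = Melanotan II alone and 100% = Melanotan II plus saturating MCL0020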
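Material – human MC4R-expressing U2OS cells · Repeats – no replicates · Detection – TR-FRET with Eu-cAMP and labeled anti-cAMP, 671 nm · Times – compound 30 min, challenge 1 h, detection 1 h · Compound – single nominal compound dose of 6.5 µM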
MC4R ag barr – MC4R agonists recruiting beta-arrestin, primary screen, cell-based, luminescence, agonist arm of biased-ligand search | Melanocortin receptor 4 (Homo sapiens), P32245 | U2OS MC4R beta-arrestin complementation; percent of melanotan II response, DMSO zero | activation, % at 8.9 µM | actives 0.98% (n = 360,000);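 active means activation above a per-plate cutoff, the mean activation of sample wells on that plate plus 3 SD, cut at about 8% in these data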
AHR act confirm – AHR activators, confirmation, cell-based, luminescence, luciferase reporter, human; shares compounds with AHR activator; human cells, AHR-responsive luciferase reporter; activation, % at 9 µM; actives 87% (n = 2,300); AID 2845, 2010; in the data active means activation above about 49%;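 further: HepG2 hepatoma cells carrying a DRE-driven firefly luciferase reporter; 0% = vehicle wells and 100% = reference agonist wells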
PXR act counter – human PXR activators, counter-screen for AHR activator project, cell-based, luciferase luminescence; shares compounds with AHR activator; cell-based PXR reporter; activation, % at 11.6 µM; actives 88% (n = 2,300); in the data active means activation above about 11%;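 further: human hepatoma DPX-2 cells expressing full-length human PXR; 0% = DMSO and 100% = reference agonist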
Target sequence (O75469 whole entry, looked up): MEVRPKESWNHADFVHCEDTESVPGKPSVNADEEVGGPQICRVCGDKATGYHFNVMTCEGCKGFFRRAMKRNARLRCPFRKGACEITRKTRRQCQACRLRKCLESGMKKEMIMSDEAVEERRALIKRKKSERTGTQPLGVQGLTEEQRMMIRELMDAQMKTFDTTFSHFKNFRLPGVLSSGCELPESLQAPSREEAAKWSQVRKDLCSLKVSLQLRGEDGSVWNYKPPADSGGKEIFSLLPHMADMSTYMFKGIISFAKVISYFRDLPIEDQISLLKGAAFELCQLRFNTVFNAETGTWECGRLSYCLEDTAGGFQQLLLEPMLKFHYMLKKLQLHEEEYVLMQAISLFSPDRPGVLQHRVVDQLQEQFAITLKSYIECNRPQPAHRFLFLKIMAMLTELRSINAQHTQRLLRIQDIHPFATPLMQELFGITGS
* = called active by the depositor; · = not tested or not shown. A selection: hits, their analogues and other compounds. The true share with any hit is near 4.7%.

SMILES	HTR2A ag	FXN GAA850 act	AHR activator	MC4R antagonist	MC4R ag barr	AHR act confirm	PXR act counter
O=C(Nc1cc(-c2nc3ncccc3o2)ccc1Cl)c1cccs1	3	-2	134*	1	-2	98*	47*
CCOC(=O)c1sc(Nc2nc3c(OC)cccc3s2)cc1C	2	6	108*	-8	2	88*	61*
Cc1sc(N/N=C/c2ccco2)nc1-c1ccccc1	-3	-1	170*	9	-2	80*	31*
O=C(Cc1cccc(NC(=O)C2CCCN(C(=O)C3CCC3)C2)c1)Nc1cccc(C(=O)N2CCCC2)c1 (stereo not given)	-4	1	-1	3	-1	·	·
CC1=CCC2C(=O)N(c3ccc(C)c(Br)c3)C(=O)C2C1 (stereo not given)	5	2	90*	6	1	3	87*
COc1cccc(Nc2nc(-c3cccnc3)cs2)c1	2	5	108*	2	-1	127*	13*
Cc1cc(NCCCN2CCOCC2)n2ncc(-c3ccc(Cl)cc3)c2n1	-3	1	26	1	-2	·	·
CC(=O)N1N=C2/C(=C/c3ccccc3)CCCC2C1c1ccccc1 (stereo not given)	-1	1	100*	25	2	87*	101*
COc1ccc(-c2noc(-c3cc(C)cc(C)c3)n2)cc1OC	-2	1	4	2	4	·	·
O=c1c(Oc2ccccc2)coc2cc(O)cc(O)c12	2	2	0	-1	1	·	·
O=[N+]([O-])c1cnc(Nc2ccc(Cl)cn2)c([N+](=O)[O-])c1	-4	0	139*	2	-3	80*	·
Cc1nn(CC(=O)Nc2ccc(C(=O)N3CCCC3)cc2)c(=O)c2ccccc12	0	0	86*	8	1	5	5
COc1ccc(-c2nc3ncccc3o2)cc1NC(=O)c1cccs1	7	1	81*	21	1	43	30*
C=CC[C@@H](CC(=O)N[C@H](CO)Cc1ccccc1)C(=O)N[C@@H](COC(=O)[C@@H](CC=C)CC(=O)OC(C)(C)C)Cc1ccccc1	0	-7	-1	20	2	·	·
O=C(Nc1ccccn1)c1ccc2ccccc2c1O	4	4	151*	-2	1	152*	16*
Cc1[nH]c2ccc(C(=O)Nc3ccncc3)cc2c1C	-2	2	0	-2	1	·	·
CCOC(=O)[C@@H]1[C@H]2COc3ccccc3[C@@H]2N2C(=O)N(c3cccc(F)c3)C(=O)[C@@]12C	5	3	2	11	0	·	·
CC(/C=C/c1ccc(O)cc1)=NNc1ccccc1	-5	4	·	-3	1	·	·
CC1=C(C(=O)N(C)C)CC(CC(=O)NCCN2CCOCC2)C(=O)N1CCCN1CCCC1=O (stereo not given)	3	·	·	·	·	·	·
Brc1cccc(-c2nnc(-c3ccccc3)o2)c1	3	2	121*	7	7	134*	28*
Cc1cc(Br)c(OCc2ccc(C(=O)N/N=C3\CC4CC=CC34)cc2)c(Br)c1 (stereo not given)	3	2	105*	7	-1	79*	11*
Cn1c(=NC(=O)C2CC2)sc2cccc(F)c21	1	3	100*	0	0	119*	23*
CCOC(=O)C1CCN(S(=O)(=O)c2cccc(-c3cn4cc(C)ccc4n3)c2)CC1	4	-1	2	5	3	·	·
O=C(Nc1nnc([C@@H]2C[C@H](O)[C@@H](CO)O2)s1)Nc1ccccc1C(F)(F)F	0	0	·	14	0	·	·
CCc1nc2c(OCc3ccccc3C(=O)OC)cccn2c1N(C)C(=O)Nc1ccccc1OC	-2	-1	·	1	1	·	·
SMILES	HTR2A ag	FXN GAA850 act	AHR activator	MC4R antagonist	MC4R ag barr	AHR act confirm	PXR act counter
Nc1nc(NCCCN2CCOCC2)nc(Nc2ccc(F)cc2)c1[N+](=O)[O-]	-5	2	83*	1	-1	15	29*
COC(=O)C1=C(C(=O)OC)[C@]2([C@H]3CC=CCN[C@@H](Cc4ccccc4)C(=O)N3Cc3ccccc3)C=C[C@H]1O2	1	-6	·	6	0	·	·
COc1ccc(NC(=O)c2cc3ccccc3cc2OC)cc1	-6	6	96*	-4	-1	66*	12*
COc1ccccc1-c1nc(-c2ccccn2)no1	-2	-7	113*	-2	0	118*	6
Cc1cc(N)n2ncc(-c3cccc(Br)c3)c2n1	2	5	93*	-11	-1	125*	34*
Cc1cc(C)n2nc(-c3sccc3-n3cccc3)cc2n1	-1	0	93*	-3	-1	55*	61*
COc1ccc(-c2c(-c3cc(OC)cc(OC)c3)n(C)c3ccc(-c4cnc(OC)nc4)cc23)cc1	3	1	-2	0	-1	·	·
Cc1ccc(NC(=O)c2[nH]cnc2C(=O)NN)cc1	-2	2	79*	4	0	82*	16*
COC(=O)[C@@]1(C)[C@H]2C(=O)N(C)C(=O)[C@H]2[C@H]2CN=C(SCC(=O)c3ccccc3)N21	0	3	·	2	-1	·	·
Cc1cccc(NC(=O)c2sc3nc(N)c(C#N)cc3c2N)c1	3	6	111*	7	-1	61*	29*
N#C/C(=C/c1ccc(-c2ccccc2[N+](=O)[O-])o1)C(N)=O	-3	2	5	-10	-4	·	·
COc1ccc(CNC(=O)COC(=O)c2cc3ccccc3o2)cc1	1	0	·	1	-1	·	·
Cc1cccc(C)c1OCCCn1ccnc1	-4	-1	136*	1	-3	36	16*
O=C(Nc1cccc(Cl)c1)Nc1nccs1	1	3	18	1	1	·	·
CSc1sc(C(=O)NN)c2c1C(O)CCC2 (stereo not given)	-12	-4	80*	0	-1	11	4
O=C1c2ccccc2C(=O)N1c1ccc(Cl)cc1	·	·	88*	·	·	62*	13*
